Broadly, the IC50 is the point on the concentration scale where inhibition reaches its midpoint. As a reminder, the solubility is the dissolved amount per volume that the medium holds. High values mean much dissolved substance, low ones little dissolved substance. In general, Papp refers to a coefficient for how fast a substance crosses the barrier. As a reminder, the Cmax is the peak of the concentration-time curve. What is called AUC is concentration integrated over time. As usually defined, the clearance is the volume of plasma or blood freed of the substance per unit of time. The low end stands for inefficient removal, the high end for efficient removal. By half-life is commonly meant the time in which the quantity being followed falls by half. Higher therefore signals slow decline. Broadly, the AUC(0-t) is the area under the concentration-time curve up to a stated or last time point. One may read the Tmax as the time at which the peak concentration occurs.

The text below walks through data of ChEMBL document CHEMBL4321829, “Chagas Disease Drug Discovery: Multiparametric Lead Optimization against Trypanosoma cruzi in Acylaminobenzothiazole Series” (J Med Chem, 2019).

Series [1] relates to Trypanosoma cruzi. Briefly: Antitrypanosomal activity against Trypanosoma cruzi Tulahuen trypomastigotes beta-galactosidase infected in rat H9c2 cells measured after 72 hrs by DRAQ5 DNA dye based confocal microscopic analysis. Format: functional, organism-based. The settings on record: H9c2, 72 h.
Series [2] concerns H9c2. Kind of series: Cytotoxicity against rat H9c2 cells assessed as reduction in cell viability. Format: cell-based.
Series [3] is described as follows: Selectivity index, ratio of IC50 for rat H9c2 cells to IC50 for antitrypanosomal activity against Trypanosoma cruzi Tulahuen trypomastigotes beta-galactosidase infected in rat H9c2 cells. The series is classed as toxicity, cell-based. The note with it: read-out: Ratio IC50.
Series [4] in a line: Intrinsic clearance in CD-1 mouse liver microsomes at 0.5 uM in presence of NADPH measured up to 45 mins by UPLC/MS/MS analysis. The series is classed as ADME, Microsome. The settings on record: 0.75 h. The method in brief:
(§1)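 Compound at 0.5 μM was incubated with male CD1 mouse or human liver microsomes (0.5 mg/mL in 50 mM potassium phosphate, pH 7.4). The reaction was started with excess NADPH. Samples were taken at 0 and serial times up to 45 min, quenched in acetonitrile with internal standard and analysed by UPLC/MS/MS. Clint (mL/min/g tissue) was derived from t1/2 of parent remaining. Midazolam was the positive control.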
On the technique in general: Microsomes from liver hold many membrane-bound enzymes, among them those of drug oxidation.

Series [5] can be described thus: Intrinsic clearance in human liver microsomes at 0.5 uM in presence of NADPH measured up to 45 mins by UPLC/MS/MS analysis. Format: ADME, Microsome. The note with it: 0.75 h. The method in brief:
as §1

Series [6] can be described thus: Solubility of compound in FASSIF at 1 mg incubated for 4 hrs by HPLC-UV analysis. The series is classed as physicochemical. The method in brief:
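1 mg of solid compound was shaken in 1 mL FaSSIF at pH 6.5, at 900 rpm for 4 h at room temperature. The suspension was filtered and the supernatant quantified by HPLC-UV against a single-point DMSO standard. The dynamic range was 1–1000 μg/mL.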

The nature of series [7]: Apparent permeability in MDCK-MDR1 cells at 3 uM after 60 mins by LC-MS/MS analysis. The series is classed as ADME, cell-based, Canis lupus familiaris. The settings on record: dog. The method in brief:
(§2)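 Papp was measured in MDR1-MDCK monolayers in HBSS at pH 7.4 (n=2), at 3 μM for 60 min. Transport was measured AB and BA, with and without the P-gp inhibitor GF120918. Monolayers were checked by TEER and Lucifer yellow. Analytes were measured by LC-MS/MS as analyte/IS area ratios. Amprenavir, prazosin and propranolol served as references.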

Series [8] is described as follows: Efflux ratio of apparent permeability across […] in MDCK-MDR1 cells at 3 uM after 60 mins by LC-MS/MS analysis. The series is classed as ADME, cell-based, Canis lupus familiaris. The settings on record: dog, mdck-mdr1, 1 h. The method in brief:
as §2

Series [9] in a line: Ratio of drug level in blood to plasma in mouse at 1 uM after 1 hr by LC-MS/MS analysis. The series is classed as ADME, cell-free. In outline: (§3)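 Compound at a final 1 μM was mixed into prewarmed mouse or human whole blood at 37 °C. At 0 and 60 min, blood aliquots were lysed with water and matrix-matched with plasma. Samples were precipitated with IS-containing buffer and analysed by LC-MS/MS. The blood/plasma ratio was taken from compound:IS peak-area ratios.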

Series [10] is described as follows: Ratio of drug level in blood to plasma in human at 1 uM after 1 hr by LC-MS/MS analysis. Format: ADME, cell-free. In outline: as §3
A short description of series [11]: Cmax in C57BL/6 mouse assessed as 5-Fluoro-6-(trifluoromethyl)benzothiazol-2-amine level at 50 mg/kg, po adminstered via gavage as suspension after 15 mins to 24 hrs by LC-MS/MS analysis. Format: ADME, organism-based. The arrangement: dose 50 mg/kg, route oral. The settings on record: in vivo. The method in brief: (§4)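 Female C57BL/6 mice (n=3) were gavaged with 50 mg/kg parent compound as a 1% methylcellulose suspension. Whole blood was sampled at 15, 30, 45 min and 1, 2, 4, 8 and 24 h, diluted 1/2 with water and frozen.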

A short description of series [12]: AUC in C57BL/6 mouse assessed as 5-Fluoro-6-(trifluoromethyl)benzothiazol-2-amine level at 50 mg/kg, po adminstered via gavage as suspension after 15 mins to 24 hrs by LC-MS/MS analysis. Format: ADME, organism-based. On the set-up: dose 50 mg/kg, time upper 24 hr, time lower 0.25 hr, route oral. The note with it: in vivo. In outline: as §4
Series [13] can be described thus: Clearance in CD-1 mouse at 5 mg/kg, iv after 5 mins to 24 hrs by LC-MS/MS analysis. The note with it: in vivo. The series is classed as ADME, organism-based. In outline: (§5)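 Male CD-1 mice (n=3) received a 5 mg/kg i.v. bolus in 5% DMSO/20% encapsine in saline. Blood was drawn at 5, 15, 30 min and 1, 2, 4, 8 and 24 h, diluted 1/2 with water and frozen.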
Series [14] is described as follows: Volume of drug distribution at steady state in CD-1 mouse at 5 mg/kg, iv after 5 mins to 24 hrs by LC-MS/MS analysis. The settings on record: in vivo, read-out: Vdss. The series is classed as ADME, organism-based. In outline:
as §5

Series [15] in a line: Half life in CD-1 mouse at 5 mg/kg, iv after 5 mins to 24 hrs by LC-MS/MS analysis. The settings on record: in vivo. Format: ADME, organism-based. The method in brief: as §5
A short description of series [16]: AUCt in C57BL/6 mouse at 50 mg/kg, po after 15 mins to 24 hrs by LC-MS/MS analysis. The note with it: in vivo. The series is classed as ADME, organism-based. On the set-up: dose 50 mg/kg, time upper 24 hr, time lower 0.25 hr, route oral.
Series [17] can be described thus: Cmax in C57BL/6 mouse at 50 mg/kg, po after 15 mins to 24 hrs by LC-MS/MS analysis. Format: ADME, organism-based. On the set-up: dose 50 mg/kg, route oral. The settings on record: in vivo.
Series [18] can be described thus: Tmax in C57BL/6 mouse at 50 mg/kg, po after 15 mins to 24 hrs by LC-MS/MS analysis. Format: ADME, organism-based. The note with it: in vivo.
The nature of series [19]: Protein binding in human plasma at 2 uM after 4 hrs by LC-MS/MS analysis. The series is classed as ADME, cell-free. The method in brief:
(§6)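 Equilibrium dialysis was run in RED inserts with mouse or human plasma at a final concentration of 2 μM, in triplicate. The receiver side held PBS at pH 7.4. Plates were incubated for 4 h at 37 °C at about 150 rpm. Samples were matrix-matched, protein-precipitated and analysed by LC-MS/MS. %PPB = 100 − (buffer/plasma × 100).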

Series [20] can be described thus: Protein binding in mouse plasma at 2 uM after 4 hrs by LC-MS/MS analysis. The series is classed as ADME, cell-free. In outline: as §6
Series [21] is described as follows: Kinetic solubility of compound by charged aerosol detection method. The series is classed as physicochemical. The note with it: read-out: Kinetic_solubility.
The test system of series [22] is Trypanosoma cruzi. Kind of series: Antitrypanosomal activity against tdTomato red expressing Trypanosoma cruzi CL trypomastigotes infected in C57BL/6 mouse at 50 mg/kg administered for 2 days and measured after 4 to 6 days post infection. Format: functional, organism-based. In outline: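 Baseline footpad fluorescence was imaged on day 2. A single 50 mg/kg dose in 1% carboxymethyl cellulose/0.1% Tween 80 was then given. Imaging was repeated at day 4 or 6. IVA was calculated from the treated versus untreated fluorescence change. Controls were 50 mg/kg benznidazole and untreated mice.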

Values after ≈ are worked out from the molar mass of the structure shown. Active and inactive are the calls of the source. The calls are words filed in the database; no cut-off is given here.

For `O=C(Nc1nc2cc(F)c(C(F)(F)F)cc2s1)C1CC1`, the IC50 in [1] was 79 nM; in series [2], greater than 50000 nM. The selectivity ratio in [3] was greater than 630. Also, the CLH in series [4] turned out to be 5.26 mL/min/g; in [5] it was 0.41 mL/min/g. The same molecule yielded a solubility at 4 h in series [6] of 51 µg/mL (≈ 168 µM). For the same molecule, the Papp at 1 h, 3 µM in series [7] came to 17.4 ×10⁻⁶ cm/s. Also, the Ratio in series [8] stood at 1.5. Also, the blood plasma ratio at 1 h, 1 µM in [9] came to 1.2; in [10], 0.8. Also, the peak concentration (Cmax) in series [11] was found to be 634 ng/mL; in [17], 3390 ng/mL. The AUC in series [12] turned out to be 10065.32 ng·h/mL. For the same molecule, the clearance in [13] worked out at 58.3 mL/min/kg. The Vd in series [14] is 5.73 L/kg. In series [15], this molecule showed a half-life of 0.97 h. Besides, the AUC(0-t) in series [16] amounted to 31600 ng·h/mL. For the same molecule, the time to peak (Tmax) in [18] turned out to be 1.33 h. For the same molecule, the PPB entry in [19] and in [20] was “Active” throughout. The solubility kinetic in [21] came out at 36 µM (≈ 11 µg/mL). The result in series [22] was Active.
